Screening results as filed in PubChem.
Measles CPE: protection of cells from measles virus; Measles virus-infected cells, CPE protection, absorbance; protection (pct of control), % at 4 µM; 140,000 tested, 1.5% active; in the data active = protection mostly above about 24%, no sharp cut-off; inactive = mostly below about 26%
RAM inhibit: blocks the yeast RAM network | S. cerevisiae dse1pr::URA3 reporter, 5-FOA growth OD615, 2 d; analog-sensitive cbk1-as2 kinase mutant strain | inhibition, % at 50 µM | 190,000 tested, 1.8% active | AID 868;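 active = inhibition above a set limit, 3 SD over mean compound inhibition, cut at about 8.4% in these data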;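 note: 0% = DMSO-only wells with no growth and 100% = 10 µM 1-NA-PP1 full growth; inhibition rescues growth on 5-FOA so higher OD means more RAM inhibition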
Yeast life ext: extends the lifespan of yeast; S. cerevisiae growth with nicotinamide, OD615; deaD strain in restrictive glucose medium; inhibition of the nicotinamide effect, % at 10 µM; 130,000 tested, 0.68% active;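 active = inhibition above a set limit, placed 3 SD over the median of all compounds, cut at about 26% in these data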;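 note: 0% = nicotinamide-treated wells and 100% = cells grown without nicotinamide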
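assay system = DeaD-strain S. cerevisiae | buffer or medium = restrictive glucose medium | reagent = 1.5 mM nicotinamide | compound = 10 µM single point, 0.25% DMSO | incubation = 48 h compound exposure at 30 °C, humidified | signal = OD615 measurement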
BB579 growth dn: chemicals that inhibit yeast BB579 growth in restrictive medium (lifespan-shortening candidates); S. cerevisiae BB579 growth, OD615, 48 h; inhibition, % at 10 µM; 140,000 tested, 0.51% active; AID 804;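 active = inhibition above a set limit, 3 SD over the mean compound inhibition, cut at about 44% in these data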
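Assay system – yeast BB579 (DeaD) · Dosing – single compound dose of 10 µM, 0.25% DMSO final · Detection – OD615 turbidity measurement · Buffer or medium – CSMM-D restrictive synthetic medium containing dextrose (glucose) · Benchmarks – positive control amphotericin B 10 µg/mL · Incubation – 48 h exposure, 30 °C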
* = called active by the depositor; . = no result given. The list is not random: actives were taken first. Their share in the collection is about 3.6%.

SMILES | Measles CPE | RAM inhibit | Yeast life ext | BB579 growth dn
Cc1c(Cl)cccc1NC(=S)N(Cc1cccnc1)Cc1ccccc1Cl | . | 0.4 | . | .
CCOC(=O)c1c(NC(=O)C(C)Sc2cccc[n+]2[O-])sc2c1CCN(Cc1ccccc1)C2 (configuration not stated) | 8.4 | -0.2 | 4.8 | 91.0*
CS(=O)(=O)N1N=C(c2cccs2)CC1c1ccco1 (configuration not stated) | . | 0.6 | . | .
Cc1cccc(OCCCOc2cccc3cccnc23)c1C | 2.8 | 0.1 | -28.0 | 72.8*
Cc1ccc(C)c2c1cc(C)c1nnc(SCC(=O)c3cccs3)n12 | 10.9 | 11.2* | -3.4 | -15.1
Cc1ccc(C(CC(=O)c2ccc(Cl)cc2)C(=O)O)cc1 (configuration not stated) | . | 0.8 | . | .
CCOc1ccc(C2SCC(=O)N2c2c(C)n(C)n(-c3ccccc3)c2=O)cc1 (configuration not stated) | 18.7 | 1.9 | -3.4 | -41.1
Cc1cccc(C(=O)OCC(=O)NC(C)CCc2ccccc2)c1 (configuration not stated) | . | 10.2* | . | .
Cc1nc(CC(=O)c2ccc(O)cc2O)cs1 | 6.8 | 0.4 | -6.7 | -8.4
O=C(Oc1ccc(N(Cc2cccs2)C2=NS(=O)(=O)c3ccccc32)cc1)c1ccccc1F | 27.9* | 3.9 | -2.4 | -64.6
CC(C)CN(C)C(=O)CC1C(=O)NCCN1C (configuration not stated) | . | -0.4 | . | .
O=C(NCc1ccco1)C(c1ccccc1)N(Cc1ccccc1)C(=O)Cn1nnc2ccccc21 (configuration not stated) | 40.9* | 5.1 | . | -28.9
CCN(c1ccccc1)S(=O)(=O)c1ccc(C(=O)OC(C)C(=O)NCCC2=CCCCC2)cc1 (configuration not stated) | 4.9 | 9.0* | 3.4 | -12.3
Cc1cccc2c1CC(C)(C)N/C2=C\C(N)=O | 5.0 | 1.2 | 6.6 | -49.4
Cc1cccc(NC(=S)NCCSc2ccc(Cl)cc2)c1 | . | 8.6* | . | .
CN(C(=S)SCc1ccccc1)C1CCS(=O)(=O)C1 (configuration not stated) | . | 0.6 | . | .
Cc1ccc(C(=O)N(c2ccccc2)C2CC(C)N(C(=O)c3ccco3)c3ccccc32)cc1 (configuration not stated) | 8.4 | 3.0 | 33.9* | -11.8
O=c1oc2ccccc2c2c1nnn2CCO | . | 0.8 | . | .
N#CCCN1CCN(S(=O)(=O)c2ccc(S(=O)(=O)N3CCOCC3)cc2)CC1 | 28.1* | 0.0 | -11.7 | 20.2
OC1(c2ccccc2F)CCN(Cc2nnc(-c3ccccc3)o2)CC1 | 81.1* | 2.1 | -11.2 | -46.7
O=[N+]([O-])c1cc(-n2cnnn2)ccc1N1CCC(Cc2ccccc2)CC1 | 5.7 | 8.9* | 34.7 | -99.0
Cc1nc(N)sc1C(=O)Nc1ccccc1 | 35.2* | 0.7 | -17.5 | -36.9
CC(=O)Nc1ccc(NC(=O)CSc2nc3ccccc3o2)cc1 | 5.1 | 0.2 | -6.7 | 10.5
COc1ccccc1N=C(C)C1=C(O)CC(c2ccccc2)CC1=O (configuration not stated) | . | -0.9 | . | .
CCCOc1ccc(C2C(C(=O)c3ccco3)=C(O)C(=O)N2CCN2CCOCC2)cc1OC (configuration not stated) | 46.9* | 0.4 | -22.2 | -31.0
SMILES | Measles CPE | RAM inhibit | Yeast life ext | BB579 growth dn
O=[N+]([O-])c1ccc(CN2CCCCCC2)s1 | 4.9 | -1.4 | 4.3 | 54.1*
COc1ccc(-c2cn3cccnc3n2)cc1NS(=O)(=O)c1ccccc1 | . | 2.6 | . | .
O=C(N/C(=C/c1ccccc1)C(=O)N1CCCCCC1)c1ccccc1 | . | -0.4 | . | .
Cc1nn(-c2ccc(Cl)nn2)c(=O)c2ccccc12 | . | 1.2 | . | .
CC(=O)c1cc(CN2CCN(C3CCN(C(C)C)CC3)C(CCO)C2)cs1 (configuration not stated) | . | -0.3 | . | .
C#CCOc1ccc(Cl)cc1/C=N/O | 12.9 | 0.4 | -15.5 | -13.8
COc1cccc(C(=O)Oc2ccc(N3C(=O)CCC3=O)c(C)c2)c1 | . | -0.9 | . | .
COc1cccc(-c2cc(C(=O)N3CCCCC3C)no2)c1 (configuration not stated) | 1.9 | 0.3 | -22.9 | -38.2
CCOC(=O)c1cc(C#N)c(SCc2cccc3ccccc23)nc1C | 2.7 | 10.1* | -8.6 | -18.4
CCOc1ccc(/C(O)=C2/C(=O)C(=O)N(CC3CCCO3)C2c2ccc(C)o2)cc1 (configuration not stated) | 46.1* | 5.3 | 5.9 | 4.7
O=S(=O)(Nc1nc2ccccc2[nH]1)c1ccccc1 | 11.9 | 0.8 | 1.4 | -22.4
CC(C)Oc1cccc(C(=O)NC(=S)Nc2ccccc2)c1 | 20.2 | 2.7 | -4.6 | -20.8
CCN(CC)C(=O)Cn1c(=O)n(CCCC(=O)NCc2ccccc2)c(=O)c2sccc21 | . | 0.9 | . | .
FC(F)(F)c1cc(-c2ccco2)nc(N2CCN(Cc3ccccc3)CC2)n1 | 11.8 | -0.1 | -13.7 | -27.0
COc1ccc(-c2nc3nc(N)nn3cc2C)cc1F | . | -1.0 | . | .
COC(=O)[C@@]1(Cc2ccc(OC)cc2)[C@H]2c3cc(C(=O)N(C)C)n(CCSCCO)c3C[C@H]2CN1C(=O)c1ccccc1 | 26.3 | 1.9 | -1.9 | -0.8
CCc1nnc(NC(=O)CSc2nc(C3CCCCC3)nc3ccccc23)s1 | 17.6 | 10.1* | 6.6 | -67.2
CSc1nnc(C)c(/C=C/NOCc2cccc(F)c2)n1 | . | 0.2 | . | .
c1ccc(-c2nc(-n3ccnc3)nc(-n3ccnc3)n2)cc1 | 4.0 | 1.6 | -28.7 | 73.8*
O=C(Nc1ccc2nc3n(c(=O)c2c1)CCCC3)c1cccc([N+](=O)[O-])c1 | 9.2 | 8.8* | 3.2 | -22.3
COC(=O)c1cn(NC(=O)c2ccc(F)cc2)c(=O)c2ccccc12 | 44.4* | 3.3 | 0.0 | -41.4
O=C(NCc1ccco1)c1cc2sccc2n1Cc1ccccc1 | 6.8 | 9.9* | . | -45.8
CCCC1COC(Cn2cncn2)(c2ccc(C)cc2)O1 (configuration not stated) | 3.8 | -0.8 | -19.6 | 94.3*
CCn1ccnc1CN1CCN(CCC(C)C)C(CCO)C1 (configuration not stated) | . | -0.4 | . | .
COc1ccc(C(NC(=O)c2ccc(F)cc2)c2ccccc2)cc1 (configuration not stated) | 11.6 | 1.4 | 3.4 | -27.8
SMILES | Measles CPE | RAM inhibit | Yeast life ext | BB579 growth dn
CC(=O)c1c(Nc2ccc3c(c2)OCCO3)oc(C)cc1=O | 18.4 | -0.7 | 27.2* | 0.5
CCc1cc(-c2n[nH]c(C)c2Oc2ccc(C(C)C)cc2)c(O)cc1O | 13.6 | -0.4 | -14.1 | 89.8*
Cc1ccc(S(=O)(=O)Nc2cnn(-c3ccccc3)c(=O)c2Cl)cc1 | . | 0.1 | . | .
COc1ccc(N=C2SC(C(=O)Nc3ccc4c(c3)OCO4)CC(=O)N2C)cc1 (configuration not stated) | 12.1 | 2.5 | -4.3 | -39.4
C=C(C)CN(CC)C(=O)COc1ccc(S(=O)(=O)Nc2ccc(OC)cc2)cc1 | 7.8 | 4.0 | 108.5* | 2.7
CNC(=O)/C=C/c1cccc(C(F)(F)F)c1 | 52.9* | 0.9 | -9.4 | 5.2
N#Cc1c(NC(=S)NC(=O)C2CCCC2)sc2c1CCCCC2 | 14.0 | 0.1 | 0.2 | 0.5
COc1ccc(-n2nc(C(=O)NCC(=O)NCc3ccc(F)cc3)c3ccccc3c2=O)c(OC)c1 | 86.8* | 6.0 | -30.4 | -49.2
CC(=O)c1c(OC(=O)c2ccco2)c2ccccc2n1C | 13.9 | 3.6 | -8.4 | -39.1
O=C(CCSc1nc(-c2ccco2)cc(C(F)(F)F)n1)NCCc1ccccc1 | 6.2 | 9.9* | -8.7 | -73.7
C=COCCNC(=S)N1CCOCCOCCN(C(=S)NCCOC=C)CCOCC1 | . | 1.1 | . | .
